Laboratory results from ChEMBL document CHEMBL1129790 (J Med Chem, 1996).
pEC50, pIC50: −log10 of the molar value.

What was measured:
[1] = target: Glutamate receptor ionotropic, AMPA (Rattus norvegicus, UniProt P19490+P19491+P19492+P19493); assay: Affinity against Ionotropic glutamate receptor AMPA using [3H]AMPA in selective radioligand binding assay; format: protein-complex assay
How it was run: (§1)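 Displacement of the ionotropic radioligands ([3H]CGS19755 for NMDA, [3H]AMPA for AMPA, [3H]kainate for kainate sites) in rat forebrain membranes in vitro. Compounds were tested up to 100 μM, with IC50 as the read-out.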

[2] = target: Glutamate receptor ionotropic, kainate; assay: Affinity value against Ionotropic glutamate receptor kainate using [3H]-kainic acid in selective radioligand binding assay.; format: protein-complex assay; how it was run: as §1
[3] = In vitro ability to displace [3H]glutamate binding to metabotropic glutamate receptors in rat forebrain membranes; format: cell membranes, Membrane
How it was run: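 Radioligand displacement of ACPD-sensitive [3H]glutamate binding to metabotropic glutamate receptors in rat forebrain membranes in vitro. IC50 is reported as mean ± error.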

[4] = target: Glutamate NMDA receptor; assay: Affinity value against N-methyl-D-aspartate (NMDA) receptor using [3H]-CGS- 19755 in glutamate radioligand binding assay.; format: protein-complex assay
How it was run: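 Displacement of the ionotropic radioligands ([3H]CGS19755 for NMDA, [3H]AMPA for AMPA, [3H]kainate for kainate sites) in rat forebrain membranes in vitro.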

[5] = species on record: Rattus norvegicus; assay: Stimulation of [3H]IP (tritiated inositol monophosphate) formation in cross-chopped slices of the neonata rat cerebral cortex.; format: functional
[6] = species on record: Rattus norvegicus; assay: Inhibition of forskolin-stim cAMP formation in cross-chopped slices of the adult rat cerebral cortex.; format: functional
[7] = species on record: Rattus norvegicus; assay: Augmentation of AMPA-induced excitation after Microelectrophoretic application to intact rat spinal neuron; format: functional
How it was run: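 Female Wistar rats (200–230 g) under pentobarbitone Na (60 mg/kg ip initially, supplemented ip as needed) with lumbar laminectomy. A seven-barrel glass microelectrode in spinal gray matter recorded single-neuron firing during timed intermittent AMPA ejection (barrel 10 mM in 200 mM NaCl, pH 7.4). Agonists (barrel 25 mM in 175 mM NaCl, pH 7.4) were ejected in varied order across cells. Response reported as % increase over control, mean ± SEM.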

[8] = test system: Mus musculus; assay: Dose dependent blocking of limbic seizures induced by compound 1 by systemically administrating intraperitoneally

SMILES	pIC50 [1]	pIC50 [2]	pIC50 [3]	pIC50 [4]	pEC50 [5]	pEC50 [6]	Increase [7] [%]	EC50 [8] [mg/kg]
N[C@@]1(C(=O)O)CN[C@H](C(=O)O)C1	< 4.00	< 4.00	< 4.00	4.62	–	–	–	–
N[C@]1(C(=O)O)CN[C@@H](C(=O)O)C1	< 4.00	< 4.00	< 4.00	–	–	–	–	–
N[C@]1(C(=O)O)CN[C@H](C(=O)O)C1	< 4.00	< 4.00	< 4.00	< 4.00	–	–	–	–
N[C@@]1(C(=O)O)CC[C@@H](C(=O)O)C1	< 4.00	< 4.00	4.99	< 4.00	4.56	5.09	95	–
N[C@@]1(C(=O)O)CN[C@@H](C(=O)O)C1	< 4.00	< 4.00	5.19	< 4.00	–	4.84	52	271
